Series [1] can be described thus: Therapeutic index ([…]) was evaluated. The note with it: read-out: TI50.
Series [2] relates to Human immunodeficiency virus 1. Put plainly: (§1) CC50 reflects the drug concentration that elicits 50% cell death of CEM-SS cells and HIV-1RF was measured using XTT assay. Conditions: Human immunodeficiency virus 1, CEM-SS. The class given is functional. Put shortly: (§2)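 CEM-SS cells infected with HIV-1RF. EC50 is the concentration giving 50% cytoprotection. CC50 is the concentration eliciting 50% cell death.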
(Formazan colour is commonly taken as a measure of viable cells.)

Series [3] deals with Human immunodeficiency virus 1. Put plainly: (§3) Compound concentration that provides 50% cytoprotection on CEM-SS cells and HIV-1RF was measured using XTT assay. It is filed as functional, organism-based. The note with it: Human immunodeficiency virus 1, CEM-SS. In short, it runs like this: as §2
Series [4] has as its system CEM-SS. The description is as §1. The class given is functional. The note with it: Homo sapiens. In short, it runs like this: as §2
Series [5] deals with CEM-SS. Described as §3. The class given is functional, cell-based. The note with it: Homo sapiens. In short, it runs like this:
as §2

In series [6] the test system is Human immunodeficiency virus 1. Briefly: CC50 reflects the drug concentration that elicits 50% cell death of PBMC cultures and HIV-1RF was measured using XTT assay. The class given is functional.
Series [7] concerns Human immunodeficiency virus 1. Briefly: Compound concentration that provides 50% cytoprotection on PBMC cultures and HIV-1RF was measured using XTT assay. The class given is functional, organism-based.

On to `NS(=O)(=O)c1ccc(NC(=O)c2ccccc2SSc2ccccc2C(=O)Nc2ccc(S(N)(=O)=O)cc2)cc1`, for which, in series [1], the selectivity ratio was more than 87. The CC50 in series [2] is more than 200 µM. The same compound came in with an EC50 in series [3] of 2.3 µM.

Turning to `NC(=O)/N=N/C(N)=O` [E927A], in series [1], the selectivity ratio is more than 5.3. Also, the CC50 in series [2] is more than 200 µM. In series [3], this compound yielded an EC50 of 38 µM.

Regarding `O=S1(=O)C[C@H](O)[C@H](O)CS1`, the selectivity ratio in series [1] was 27.9. Besides, the CC50 in series [4] was determined as 184 µM. This compound showed an EC50 in series [5] of 6.6 µM.

Consider `NC(=O)c1cccc(N=O)c1`, for which the 50% cytotoxic concentration (CC50) in series [6] was 50 µM; in series [2] it was 10.6 µM. Besides, in series [7], the EC50 was 1560 nM.

One may read the CC50 as the concentration giving 50% cytotoxicity. In general, EC50 refers to the concentration needed to bring the measured effect to its halfway point. A lower EC50 goes with a more potent agent.

For the origin of these results see ChEMBL document CHEMBL1131334, “Anti-HIV agents that selectively target retroviral nucleocapsid protein zinc fingers without affecting cellular zinc finger proteins” (J Med Chem, 1998).
